# Measured values taken from the EternaBench riboswitch data.
# System: MS2 coat protein
# Experiment: apparent Kd, MS2 coat protein; higher = weaker binding; RNA-MaP array
# Procedure, shortened: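 In Tris-HCl pH 7.5 buffer with KCl, MgCl2, BSA, DTT, tRNA and Tween20, with or without input ligand, fluorescently labeled MS2 coat protein at 1.5 nM to 3 μM was incubated at room temperature with designed RNAs. The RNAs had been transcribed on an Illumina sequencing chip from sequenced DNA templates, and incubation ran 0.8–1.5 h at the lowest to 10–20 min at the highest concentrations. Apparent Kd is the median of binding-curve fits for individual clusters. Designs measured on fewer than 10 clusters were excluded.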
# [1] = designed as: OFF switch for flavin mononucleotide, no ligand
# [2] = ligand present: flavin mononucleotide, designed as: OFF switch for flavin mononucleotide
# [3] = designed as: ON switch for flavin mononucleotide, no ligand
# [4] = ligand present: flavin mononucleotide, designed as: ON switch for flavin mononucleotide
# [5] = designed as: ON switch for tryptophan, no ligand
# [6] = ligand present: tryptophan, designed as: ON switch for tryptophan
# [7] = designed as: ON switch for theophylline, no ligand
# [8] = ligand present: theophylline, designed as: ON switch for theophylline
# [9] = designed as: OFF switch for tryptophan, no ligand
# [10] = ligand present: tryptophan, designed as: OFF switch for tryptophan
# [11] = designed as: OFF switch for theophylline, no ligand
# [12] = ligand present: theophylline, designed as: OFF switch for theophylline
Sequence,apparent Kd [1] [nM],apparent Kd [2] [nM],further results
ACAGAACGAGGAUAUCCACUUUGAUACAUGAGGAUCACCCAUGUCCUGAAAGUGUUUCAGGGAGAAGGCGUACCUA,18,,
ACACCUCACGGAAUACAUGAGGAUCACCCAUGUUGGGAAGGAAGAAGGUUCCGUGUUGAUUGCUGAAAGGAUAUUCGUGACCCG,190,153,
UAAGAAGUCCAGAAGGUAGCCCUACCGUACAGCUAAGGAUAUGGCUCACCGGUUUCAACAUGAGGAUCACCCAUGUCCUCCCGG,,,apparent Kd [3]: 55.9 nM; apparent Kd [4]: 36.3 nM
UUUCAAGUAUCGGCCGCCACUCUAGUUGGUUGUUCAAUCCGAUUACAUGAGGAUCACCCAUGUCUGAGGACCGGGAUAAAGUAAU,,,apparent Kd [5]: 26.1 nM; apparent Kd [6]: 31.8 nM
CGUAAACAUGAGGAUCACCCAUGUGAUGAUACCAGCACGAUUAACUGCCCUUGGCAGCAUGUAUUGUACGACUUAUUGCCCAUCG,,,apparent Kd [7]: 14.8 nM; apparent Kd [8]: 16.8 nM
UGCCUCCAGCGAGGAUAUAUGUAGAGAUACACCAUAGAAGGCGCUGUAGUGGAACAUGAGGAUCACCCAUGUGACCUCGCCCGG,13.2,17.6,
UCGAGUGGGCAGAAGGUGUCGGACUAUACAUGAGGAUCACCCAUGUGGAAACCUCCCGGUUUGAACAAGGAUAUGCCUCGUAAA,,,apparent Kd [3]: 95.6 nM; apparent Kd [4]: 71.4 nM
GACAAAAUGGUAGGAUAUGCUUGGUCUUGAUCAGCAGAAGGACCACAUGAGGAUCACCCAUGUGCAGUGAUUCUGGGAGCUCGC,55.2,93.3,
CUGCCACGAACGGCCGCCACUUACAUGAGGAUCACCCAUGUGCCUGCGCACAAAGAAUGUCAAGAAAGGACCGGGUUCAAAUAGU,,,apparent Kd [9]: 61.3 nM; apparent Kd [10]: 66.8 nM
CCUGGACAUGAGGAUCACCCAUGUGAGGAUACCAGAUAUCCUGAUAUCCCUUGGCAGCCUCAUUACUUCGCAUUACCGAAACUUC,,,apparent Kd [7]: 103 nM; apparent Kd [8]: 249 nM
GAUCCGUACCAGACCUUCAAUGGACUCAGUCGAGGACCGGUACGGCCGCCACUCGGAGAAGAACAUGAGGAUCACCCAUGUGAUG,,,apparent Kd [9]: 36.3 nM; apparent Kd [10]: 53.8 nM
CAUACGCCGCAGAAGGAGUCGAGUCCGUUUCAACUAGGAUAUGCCAGAACAUGAGGAUCACCCAUGUUGCGGGUGCAGCUCAAU,37.8,38.9,
GCGAAGCGAGGAUAUUAAUCCGUACACAUGAGGAUCACCCAUGUGAAUCAAUCAUGUGGUUAAGAAGGCGCGUGGG,541,73.2,
GUACCUCAAGGAUAUGCCCGAUCUUACAUGAGGAUCACCCAUGUUGGCUCAGGGCUUAGGGCAGAAGGUGAGAAGU,6.38,7.52,
CCGCGACAUGAGGAUCACCCAUGUGAUUUGACCUCCGGCACGAGAAGGUUCCGACCAAACGGCCGAAAGGAUAUCGUCCCAGAG,,,apparent Kd [3]: 64.1 nM; apparent Kd [4]: 38.6 nM
ACUUACGGAAAGAAGGAGGGACAGUCACGGCGGGCGGACCACAUGAGGAUCACCCAUGUGCGAGCCUAGGAUAUUUAGGGUAGC,7.19,7.23,
UGUACCUGUAUCUGGUCCAUAGUAUAACCUCGAGGACCGGUACGGCCGCCACUCGUCGGACCACAUGAGGAUCACCCAUGUACCG,,,apparent Kd [9]: 11.6 nM; apparent Kd [10]: 12.7 nM
GGAUUGAUAGGAUAUACAUAGAUGUAGGAGCCUUCACUCCCACAUGAGGAUCACCCAUGUAGAAGGAUCAGUAA,12.1,23.6,
UUAGCACAUGAGGAUCACCCAUGUCUCGAUACCAGAUAAGUUCCGAUCCCUUGGCAGCGACAAGCUUGCAAACUGCGACUAUUCU,,,apparent Kd [7]: 24.7 nM; apparent Kd [8]: 25 nM
GUACCUCCUCAGAAGGCGCGUAGAGCCGGCACAUGAGGAUCACCCAUGUCGAGGCGAAAUGCAGGCGAGGAUAUGAAGGGUUUC,,,apparent Kd [3]: 4.88 nM; apparent Kd [4]: 4.92 nM
GAAAGGUGAGGAUAUACAUGAGGAUCACCCAUGUGUAGAAAUAGAAAGAAAAUCUCAAGUAGAAGGCACAAACA,11.3,13.7,
ACGUUCGCGGUAUCCAACCGGUUGUACAAACGAGGACCGGUACGGCCGCCACUCGUGAUUGUACAUGAGGAUCACCCAUGUGGCA,,,apparent Kd [9]: 17.6 nM; apparent Kd [10]: 17.2 nM
GCGUGAGCGACGUGUCUUCCACAUGAGGAUCACCCAUGUCGCAGAAGGACUUGAAUCGUAUUAAAGUAGGAUAUGCGUAGGACG,,,apparent Kd [3]: 38.3 nM; apparent Kd [4]: 29 nM
GCCAAAAUACCCGAUACCAGUAUUAAUAGCACAACCUCACACAUGAGGAUCACCCAUGUAUACCCUUGGCAGCGGCCUAACAUAA,,,apparent Kd [11]: 36.9 nM; apparent Kd [12]: 102 nM

Sequence,apparent Kd [1] [nM],apparent Kd [2] [nM],further results
CUGCAGACCCAGAAGGUUCACAUGAGGAUCACCCAUGUGCCUAUCAAUAAGUAAGGUAAAGGCUGAAAGGAUAUGGGUAAAGGA,,,apparent Kd [3]: 10.7 nM; apparent Kd [4]: 8.47 nM
UGGCUUGAAGGAUAUACAUGAGGAUCACCCAUGUAUCGCUAAAAGAGAAAUCCAUAAUGUAGAAGGUCAUCCCA,8.91,12,
AGAUUCUCUGAAGGAUAUCGCGUUUAUUUCGAGCGAGAAGGUCAAUUAUGGGAGAUGCACAUGAGGAUCACCCAUGUUCGAAAA,339,119,
UUUACACACUCAGGAUAUGAAUUCAAUUUAUCGGGCCGCUAACAUGAGGAUCACCCAUGUAACAUUCAGAAGGGAGAAGAGCCA,17.5,13.7,
GUCGCAUGAGGAUAUACAUGAGGAUCACCCAUGUAUCUACGCAUGGGAAGACACCAAUGUAGAAGGCAUCUCAA,64.2,21.5,
UGAGAACAUGUCUUUAAGUUUACCUCUGAUACCAGAUUGAAAGGCAUCCCUUGGCAGCAGCAUACAUGAGGAUCACCCAUGUCCU,,,apparent Kd [11]: 111 nM; apparent Kd [12]: 138 nM
GCAAUUCUUGAGAAGGUCGUAGUGCGCAGACCAAAAGCACAUGAGGAUCACCCAUGUGAUCAAACGAAGGAUAUCACAGUAGAA,51.9,49.3,
CCGCCUCGCGUCAGGAUAUGUAACAAUUGUCAAAUACAGAAGGGACAUGAGGAUCACCCAUGUUUACAUACCAA,18,42.2,
AUUGUCAAGUCGGCCGCCACUUCUGCCAUGGCCACCAGUCGACAUGAGGAUCACCCAUGUCUCUUAAGGACCGGGACUUUCAAUU,,,apparent Kd [5]: 13.2 nM; apparent Kd [6]: 12.1 nM
CGUCUGUGAGGAUAUGGUCGAGGUUGGUGAAUUACUUACAUCCAGAAGGCACAUGAGGAUCACCCAUGUACAUC,10.5,13.8,
GAUAAAGCAGGAUAUACAUACCGGCCAUGACUAAAAGAAGGACAUGAGGAUCACCCAUGUAGAAGGGCUUAAAA,15.7,30.5,
UCCCUACCGUCGGCCGCCACUGGGUCAUACAGUUCGUAACUACAUGAGGAUCACCCAUGUGCAGCCAGGACCGGGACGCGCCUUG,,,apparent Kd [5]: 177 nM; apparent Kd [6]: 106 nM
UCACUCUGCCGAGGAUAUGCUGGGUCUGACAUGAGGAUCACCCAUGUAACGGGCAGAGUGUUCCAGCAGAAGGCGGCCAGUACC,,,apparent Kd [3]: 42.5 nM; apparent Kd [4]: 44.6 nM
GAAAUACAUGAGGAUCACCCAUGUCAGGAUAUCGGUGAGAAAGAGCAUCUCUGCGGCCCGAGAAGGGACACAGG,64.5,51.8,
UCACAUGAGGAUCACCCAUGUAAAUCACACGACGGUGCUGUCAAGGAUAUGUUACGCUCAGGGCUACAGAAGGUGAUGGUCAAG,,,apparent Kd [3]: 52.7 nM; apparent Kd [4]: 25.2 nM
AGAUCCUAAGUAAGGAUAUACCUCGCACACAAGUCGUAGAAGGUACAUGAGGAUCACCCAUGUAGGAAAGUACU,12.4,15.3,
GGUCCAAUAGGAUAUACAUGAGGAUCACCCAUGUAAUGGAAGCUCGGGUUUUGGUACUGUAGAAGGAUUGGGAC,25.8,40.9,
ACCUAUACUCCAGGAUAUCAAGACCGAUGACAUGAGGAUCACCCAUGUCAAUCAAAACCAUGACGUGAGAAGGGGAGGCUCGUC,,,apparent Kd [3]: 6.5 nM; apparent Kd [4]: 6.05 nM
AUAAAGGAAGGAUAUACAUGAGGAUCACCCAUGUUGAAAUACAGAAAAGGAGAAACAAGUAGAAGGACCGAUGU,14.2,11.6,
CCUCAACAUGAGGAUCACCCAUGUCAGGAUAUCUAGGAGACAUCACAUGCGUCCGAUGAGAGAAGGGACACAGU,25.1,27.5,
GGAACGAUCACUUCUUUAUCUAAGGCGGAUACCAGUCCUCGGUUUGACCCUUGGCAGCCGACAACAUGAGGAUCACCCAUGUUCU,,,apparent Kd [11]: 15.6 nM; apparent Kd [12]: 20.4 nM
GUAAACGCCACAGGAUAUUGGCAGAAUAAGGAGCAAGAAGGGUGGGAUAGAAUCACGUGAACAUGAGGAUCACCCAUGUGUGGA,,,apparent Kd [3]: 55.3 nM; apparent Kd [4]: 38 nM
GGAGUGUGAGGAUAUGACGCGCCAGGCACACUUGAAUGCGCUCAGAAGGCACAUGAGGAUCACCCAUGUAAGCA,8.29,13.3,
